The text below walks through data of ChEMBL document CHEMBL2203171, “The use of small molecule probes to study spatially separated stimulus-induced signaling pathways” (Bioorg Med Chem Lett, 2012).

What all share (type): cell-based
Experiment [1] concerns the target T1, Inhibitor of nuclear factor kappa-B kinase subunit beta (Mus musculus) (UniProt O88351).
T1 sequence (whole entry): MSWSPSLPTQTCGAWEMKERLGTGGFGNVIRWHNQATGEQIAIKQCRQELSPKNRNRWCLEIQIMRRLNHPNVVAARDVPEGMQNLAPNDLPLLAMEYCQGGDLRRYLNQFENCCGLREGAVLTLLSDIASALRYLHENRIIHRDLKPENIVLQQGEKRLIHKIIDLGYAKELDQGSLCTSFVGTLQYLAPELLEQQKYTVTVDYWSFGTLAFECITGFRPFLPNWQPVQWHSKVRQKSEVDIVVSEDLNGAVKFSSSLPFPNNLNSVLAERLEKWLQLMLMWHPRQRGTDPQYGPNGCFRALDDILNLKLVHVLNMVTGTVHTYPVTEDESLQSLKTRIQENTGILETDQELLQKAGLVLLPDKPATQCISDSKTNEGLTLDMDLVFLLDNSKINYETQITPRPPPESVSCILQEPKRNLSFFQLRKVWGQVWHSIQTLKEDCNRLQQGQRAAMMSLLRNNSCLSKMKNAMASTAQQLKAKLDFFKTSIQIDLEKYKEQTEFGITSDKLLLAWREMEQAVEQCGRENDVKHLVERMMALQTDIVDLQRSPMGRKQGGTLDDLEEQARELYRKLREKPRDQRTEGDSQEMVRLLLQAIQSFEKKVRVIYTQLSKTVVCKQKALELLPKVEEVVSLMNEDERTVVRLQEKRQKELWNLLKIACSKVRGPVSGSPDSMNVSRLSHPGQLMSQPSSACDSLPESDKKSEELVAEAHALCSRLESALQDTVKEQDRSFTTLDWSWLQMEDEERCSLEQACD
Description: Inhibition of IKKbeta in C57BL/6 mouse BMDM cells assessed as inhibition of LPS-induced IkappaBalpha phosphorylation at 50 uM up to 90 mins by Western blot analysis.

Experiment [2] addresses Toll-like receptor 2 (Mus musculus) (UniProt Q9QUN7). Description: Inhibition of MyD88 recruitment to TLR2 in C57BL/6 mouse BMDM cells assessed as inhibition of HKSA-induced IkappaBalpha phosphorylation up to 90 mins by Western blot analysis. The method in brief:
(§1)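 Bone marrow macrophages from C57BL/6 mice, grown in 70% growth medium (DMEM, 10% FBS) plus 30% L929-conditioned medium and given fresh medium 12-14 h before stimulation. Stimuli: IL-1 40 ng/ml, HKSA ~10^8 cfu/ml, pI:pC 50 μg/ml or CpG 10 μg/ml, ± compound at 10 μM (final) added from a 200x DMSO stock. IκBα and p38 profiled by immunoblot. Three independent experiments, quantitated and normalized.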
In general terms: In western blotting, separated proteins are transferred to a membrane and probed.

For experiment [3], the target named is T2, Toll-like receptor 9 (Mus musculus) (UniProt Q9EQU3).
T2 sequence (whole entry): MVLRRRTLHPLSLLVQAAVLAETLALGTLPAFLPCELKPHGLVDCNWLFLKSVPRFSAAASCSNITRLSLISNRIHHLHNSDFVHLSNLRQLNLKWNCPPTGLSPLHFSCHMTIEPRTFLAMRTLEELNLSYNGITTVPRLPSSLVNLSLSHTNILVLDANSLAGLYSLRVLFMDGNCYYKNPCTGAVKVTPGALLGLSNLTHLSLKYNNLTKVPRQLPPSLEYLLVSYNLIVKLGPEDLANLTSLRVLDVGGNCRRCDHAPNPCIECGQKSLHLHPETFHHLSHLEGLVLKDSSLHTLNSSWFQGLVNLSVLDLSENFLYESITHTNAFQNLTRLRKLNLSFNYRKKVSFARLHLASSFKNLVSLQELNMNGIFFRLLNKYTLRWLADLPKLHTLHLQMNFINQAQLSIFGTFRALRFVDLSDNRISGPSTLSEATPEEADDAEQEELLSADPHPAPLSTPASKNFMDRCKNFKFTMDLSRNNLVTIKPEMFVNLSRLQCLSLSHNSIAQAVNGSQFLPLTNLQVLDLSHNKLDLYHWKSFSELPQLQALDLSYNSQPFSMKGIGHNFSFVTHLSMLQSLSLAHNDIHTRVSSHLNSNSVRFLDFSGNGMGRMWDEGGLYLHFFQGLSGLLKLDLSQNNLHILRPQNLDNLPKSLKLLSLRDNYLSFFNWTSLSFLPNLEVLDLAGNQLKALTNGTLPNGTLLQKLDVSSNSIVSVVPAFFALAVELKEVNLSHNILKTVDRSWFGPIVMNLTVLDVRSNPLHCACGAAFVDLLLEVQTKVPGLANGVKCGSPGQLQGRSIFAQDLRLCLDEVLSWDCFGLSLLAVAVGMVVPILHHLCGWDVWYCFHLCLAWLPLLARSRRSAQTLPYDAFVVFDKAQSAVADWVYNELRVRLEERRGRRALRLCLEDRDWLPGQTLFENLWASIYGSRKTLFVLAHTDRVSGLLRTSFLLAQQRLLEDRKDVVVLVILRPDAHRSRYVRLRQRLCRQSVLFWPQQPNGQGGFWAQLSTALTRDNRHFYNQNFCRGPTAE
Description: Inhibition of MyD88 recruitment to TLR9 in C57BL/6 mouse BMDM cells assessed as inhibition of CpG-induced IkappaBalpha phosphorylation up to 90 mins by Western blot analysis. The method in brief: as §1

Calls of active or inactive are those of the source. The calls are words filed in the database; no cut-off is given here.

Chain of Toll-like receptor 2 (Mus musculus) (Q9QUN7 whole entry): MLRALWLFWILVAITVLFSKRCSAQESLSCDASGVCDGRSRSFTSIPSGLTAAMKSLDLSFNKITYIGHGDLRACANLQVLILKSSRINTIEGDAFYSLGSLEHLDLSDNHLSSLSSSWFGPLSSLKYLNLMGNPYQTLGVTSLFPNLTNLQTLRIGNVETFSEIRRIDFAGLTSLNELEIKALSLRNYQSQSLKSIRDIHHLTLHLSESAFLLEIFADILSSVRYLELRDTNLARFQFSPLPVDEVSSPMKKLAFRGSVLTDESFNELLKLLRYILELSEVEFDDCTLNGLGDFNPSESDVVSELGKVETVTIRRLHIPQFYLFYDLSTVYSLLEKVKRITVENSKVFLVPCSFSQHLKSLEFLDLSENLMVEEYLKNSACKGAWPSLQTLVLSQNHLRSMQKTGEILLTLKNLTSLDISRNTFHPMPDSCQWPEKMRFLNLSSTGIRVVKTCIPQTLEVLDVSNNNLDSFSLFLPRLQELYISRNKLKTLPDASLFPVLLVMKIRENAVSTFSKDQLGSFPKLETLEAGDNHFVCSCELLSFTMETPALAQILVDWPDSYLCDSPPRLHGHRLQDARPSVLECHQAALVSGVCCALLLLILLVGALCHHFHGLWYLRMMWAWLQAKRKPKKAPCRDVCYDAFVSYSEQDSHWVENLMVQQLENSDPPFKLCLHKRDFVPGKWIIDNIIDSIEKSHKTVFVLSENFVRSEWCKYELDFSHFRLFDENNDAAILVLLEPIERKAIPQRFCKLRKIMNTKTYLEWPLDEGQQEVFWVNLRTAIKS

On to `O=C(CCCCCN1C(=O)CCC1=O)Oc1ccc2cc(C(C(=O)NCc3ccccc3)N(C(=O)Cc3ccc4c(c3)OCO4)C3CC3)ccc2c1` (centres undefined), for which the “inhibition of IkappaBalpha phosphorylation (active/not active)” value (“inhibition … (active/not active)” below) in experiment [1] was “inactive”. Besides, the inhibition entry in experiment [2] and in experiment [3] was “Active” throughout.

On to `O=C(CCCCCN1C(=O)C=CC1=O)Oc1ccc2cc(C(C(=O)NCc3ccccc3)N(C(=O)Cc3ccc4c(c3)OCO4)C3CC3)ccc2c1` (centres undefined), for which the “inhibition … (active/not active)” value in experiment [1] is “Active”. Besides, the inhibition result in experiment [2] and in experiment [3] was “Active” each time.

Turning to `O=C(CCCCCCCC(=O)ON1C(=O)CCC1=O)Oc1ccc2cc(C(C(=O)NCc3ccccc3)N(C(=O)Cc3ccc4c(c3)OCO4)C3CC3)ccc2c1` (centres undefined), in experiment [1], the “inhibition … (active/not active)” value was “Active”. Moreover, the inhibition entry in experiment [2] and in experiment [3] was “Active” each time.
